The compounds below were run on Hepatitis C virus (assay: Ratio of EC50 for Hepatitis C virus subtype 1b expressing NS3 A156V mutant to EC50 for Hepatitis C virus subtype 1b expressing WT NS3 infected in HuH7 cells after 48 hrs by luciferase reporter assay). Settings: not given.
Format: functional, Hepacivirus hominis, genotype 1b, Huh-7
Outline: (§1)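 Genotype 1b con1 subgenomic bicistronic replicon (clone ET) with luciferase reporter and adaptive mutations E1202G, T1280I, K1846T, carrying site-directed NS3 single or double mutations. 10 μg wild-type or mutant replicon RNA electroporated into Huh7-lunet cells, seeded 4,000 cells/well over a nine-point inhibitor dilution series, 48 h at 37°C, 5% CO2, then luminescence read. EC50 taken as median of individual experiments; fold change relative to parental replicon EC50.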

Q: How did the “Ratio EC50” value turn out when `COc1ccc2c(O[C@@H]3C[C@H]4C(=O)N[C@]5(C(=O)NS(=O)(=O)C6CC6)C[C@H]5/C=C\CCCCN(C)C(=O)[C@@H]4C3)cc(-c3nc(C(C)C)cs3)nc2c1C` [SIMEPREVIR] was run?
A: Its value is 177.

These compounds were tested on Hepatitis C virus (assay: Antiviral activity against Hepatitis C virus subtype 1b expressing NS3 D168Y mutant infected in HuH7 cells after 48 hrs by luciferase reporter assay). Settings: genotype 1b, Huh-7, 48 h.
Format: functional, organism-based, Hepacivirus hominis
Outline: as §1

Q: For `COc1ccc2c(O[C@@H]3C[C@H]4C(=O)N[C@]5(C(=O)NS(=O)(=O)C6CC6)C[C@H]5/C=C\CCCCN(C)C(=O)[C@@H]4C3)cc(-c3nc(C(C)C)cs3)nc2c1C` [SIMEPREVIR], which EC50 is on record?
A: Its EC50 is 6.24 µM.

What follows are compounds tested on Hepatitis C virus (assay: Ratio of EC50 for Hepatitis C virus subtype 1b expressing NS3 T54S mutant to EC50 for Hepatitis C virus subtype 1b expressing WT NS3 infected in HuH7 cells after 48 hrs by luciferase reporter assay). Settings: not given.
Format: functional, Hepacivirus hominis, genotype 1b, Huh-7
Outline: (§2)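 Transient replicon assay: site-directed single or multiple NS3 mutations engineered into genotype 1b (con1, clone ET) subgenomic bicistronic replicon with luciferase reporter and adaptive mutations E1202G, T1280I, K1846T. Huh7-lunet cells electroporated with 10 μg wild-type or mutant replicon RNA, seeded 4,000 cells/well with nine-point inhibitor dilution; 48 h, 37°C, 5% CO2; luminescence read-out. EC50 as median of individual experiments; fold change versus parental replicon EC50.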

Q: For `COc1ccc2c(O[C@@H]3C[C@H]4C(=O)N[C@]5(C(=O)NS(=O)(=O)C6CC6)C[C@H]5/C=C\CCCCN(C)C(=O)[C@@H]4C3)cc(-c3nc(C(C)C)cs3)nc2c1C` [SIMEPREVIR], which “Ratio EC50” value is on record?
A: The value was 1.2.

These compounds were tested on Hepatitis C virus (assay: Ratio of EC50 for Hepatitis C virus subtype 1b expressing NS3 Q80R mutant to EC50 for Hepatitis C virus subtype 1b expressing WT NS3 infected in HuH7 cells after 48 hrs by luciferase reporter assay). Settings: not given.
Format: functional, Hepacivirus hominis, genotype 1b, Huh-7
Outline: as §2

Q: With `COc1ccc2c(O[C@@H]3C[C@H]4C(=O)N[C@]5(C(=O)NS(=O)(=O)C6CC6)C[C@H]5/C=C\CCCCN(C)C(=O)[C@@H]4C3)cc(-c3nc(C(C)C)cs3)nc2c1C` [SIMEPREVIR] as the compound, how does the “Ratio EC50” value read?
A: The value was 6.9.

What follows are compounds tested on Hepatitis C virus (assay: Antiviral activity against Hepatitis C virus subtype 1b expressing NS3 D168H mutant infected in HuH7 cells after 48 hrs by luciferase reporter assay). Settings: genotype 1b, Huh-7, 48 h.
Format: functional, organism-based, Hepacivirus hominis
Outline: as §1

Q: With `COc1ccc2c(O[C@@H]3C[C@H]4C(=O)N[C@]5(C(=O)NS(=O)(=O)C6CC6)C[C@H]5/C=C\CCCCN(C)C(=O)[C@@H]4C3)cc(-c3nc(C(C)C)cs3)nc2c1C` [SIMEPREVIR] as the compound, how does the EC50 read?
A: Its EC50 is 5.66 µM.

What follows are compounds tested on Hepatitis C virus (assay: Ratio of EC50 for Hepatitis C virus subtype 1b expressing NS3 D168V mutant to EC50 for Hepatitis C virus subtype 1b expressing WT NS3 infected in HuH7 cells after 48 hrs by luciferase reporter assay). Settings: not given.
Format: functional, Hepacivirus hominis, genotype 1b, Huh-7
Outline: as §2

Q: For `COc1ccc2c(O[C@@H]3C[C@H]4C(=O)N[C@]5(C(=O)NS(=O)(=O)C6CC6)C[C@H]5/C=C\CCCCN(C)C(=O)[C@@H]4C3)cc(-c3nc(C(C)C)cs3)nc2c1C` [SIMEPREVIR], which “Ratio EC50” value is on record?
A: Its value is 2591.

These compounds were tested on Hepatitis C virus (assay: Antiviral activity against Hepatitis C virus subtype 1b expressing NS3 Q80G mutant infected in HuH7 cells after 48 hrs by luciferase reporter assay). Settings: genotype 1b, Huh-7, 48 h.
Format: functional, organism-based, Hepacivirus hominis
Outline: as §1

Q: `COc1ccc2c(O[C@@H]3C[C@H]4C(=O)N[C@]5(C(=O)NS(=O)(=O)C6CC6)C[C@H]5/C=C\CCCCN(C)C(=O)[C@@H]4C3)cc(-c3nc(C(C)C)cs3)nc2c1C` [SIMEPREVIR] was tested. Which EC50 did it give?
A: The EC50 was 22 nM.

Each compound was assayed on Hepatitis C virus (assay: Ratio of EC50 for Hepatitis C virus subtype 1b expressing NS3 A156S mutant to EC50 for Hepatitis C virus subtype 1b expressing WT NS3 infected in HuH7 cells after 48 hrs by luciferase reporter assay). Settings: not given.
Format: functional, Hepacivirus hominis, genotype 1b, Huh-7
Outline: as §1

Q: `COc1ccc2c(O[C@@H]3C[C@H]4C(=O)N[C@]5(C(=O)NS(=O)(=O)C6CC6)C[C@H]5/C=C\CCCCN(C)C(=O)[C@@H]4C3)cc(-c3nc(C(C)C)cs3)nc2c1C` [SIMEPREVIR] was tested. Which “Ratio EC50” value did it give?
A: Its value is 0.3.

What follows are compounds tested on Hepatitis C virus (assay: Ratio of EC50 for Hepatitis C virus subtype 1b expressing NS3 R155Q mutant to EC50 for Hepatitis C virus subtype 1b expressing WT NS3 infected in HuH7 cells after 48 hrs by luciferase reporter assay). Settings: not given.
Format: functional, Hepacivirus hominis, genotype 1b, Huh-7
Outline: as §2

Q: With `COc1ccc2c(O[C@@H]3C[C@H]4C(=O)N[C@]5(C(=O)NS(=O)(=O)C6CC6)C[C@H]5/C=C\CCCCN(C)C(=O)[C@@H]4C3)cc(-c3nc(C(C)C)cs3)nc2c1C` [SIMEPREVIR] as the compound, how does the “Ratio EC50” value read?
A: Its value is 1.6.

What follows are compounds tested on Hepatitis C virus (assay: Ratio of EC50 for Hepatitis C virus subtype 1b expressing NS3 D168Y mutant to EC50 for Hepatitis C virus subtype 1b expressing WT NS3 infected in HuH7 cells after 48 hrs by luciferase reporter assay). Settings: not given.
Format: functional, Hepacivirus hominis, genotype 1b, Huh-7
Outline: as §2

Q: `COc1ccc2c(O[C@@H]3C[C@H]4C(=O)N[C@]5(C(=O)NS(=O)(=O)C6CC6)C[C@H]5/C=C\CCCCN(C)C(=O)[C@@H]4C3)cc(-c3nc(C(C)C)cs3)nc2c1C` [SIMEPREVIR] was tested. Which “Ratio EC50” value did it give?
A: The value was 666.

These compounds were tested on Hepatitis C virus (assay: Ratio of EC50 for Hepatitis C virus subtype 1b expressing NS3 Q80G mutant to EC50 for Hepatitis C virus subtype 1b expressing WT NS3 infected in HuH7 cells after 48 hrs by luciferase reporter assay). Settings: not given.
Format: functional, Hepacivirus hominis, genotype 1b, Huh-7
Outline: as §2

Q: With `COc1ccc2c(O[C@@H]3C[C@H]4C(=O)N[C@]5(C(=O)NS(=O)(=O)C6CC6)C[C@H]5/C=C\CCCCN(C)C(=O)[C@@H]4C3)cc(-c3nc(C(C)C)cs3)nc2c1C` [SIMEPREVIR] as the compound, how does the “Ratio EC50” value read?
A: The value was 1.8.

What follows are compounds tested on Hepatitis C virus (assay: Antiviral activity against Hepatitis C virus subtype 1b expressing NS3 R155I mutant infected in HuH7 cells after 48 hrs by luciferase reporter assay). Settings: genotype 1b, Huh-7, 48 h.
Format: functional, organism-based, Hepacivirus hominis
Outline: as §1

Q: With `COc1ccc2c(O[C@@H]3C[C@H]4C(=O)N[C@]5(C(=O)NS(=O)(=O)C6CC6)C[C@H]5/C=C\CCCCN(C)C(=O)[C@@H]4C3)cc(-c3nc(C(C)C)cs3)nc2c1C` [SIMEPREVIR] as the compound, how does the EC50 read?
A: The EC50 was 6.6 nM.

The compounds below were run on Hepatitis C virus (assay: Antiviral activity against Hepatitis C virus subtype 1b expressing NS3 T54S mutant infected in HuH7 cells after 48 hrs by luciferase reporter assay). Settings: genotype 1b, Huh-7, 48 h.
Format: functional, organism-based, Hepacivirus hominis
Outline: as §1

Q: `COc1ccc2c(O[C@@H]3C[C@H]4C(=O)N[C@]5(C(=O)NS(=O)(=O)C6CC6)C[C@H]5/C=C\CCCCN(C)C(=O)[C@@H]4C3)cc(-c3nc(C(C)C)cs3)nc2c1C` [SIMEPREVIR] was tested. Which EC50 did it give?
A: Its EC50 is 5.4 nM.

These compounds were tested on Hepatitis C virus (assay: Antiviral activity against Hepatitis C virus subtype 1b expressing NS3 R155G mutant infected in HuH7 cells after 48 hrs by luciferase reporter assay). Settings: genotype 1b, Huh-7, 48 h.
Format: functional, organism-based, Hepacivirus hominis
Outline: as §1

Q: With `COc1ccc2c(O[C@@H]3C[C@H]4C(=O)N[C@]5(C(=O)NS(=O)(=O)C6CC6)C[C@H]5/C=C\CCCCN(C)C(=O)[C@@H]4C3)cc(-c3nc(C(C)C)cs3)nc2c1C` [SIMEPREVIR] as the compound, how does the EC50 read?
A: Its EC50 is 350 nM.

Each compound was assayed on Hepatitis C virus (assay: Ratio of EC50 for Hepatitis C virus subtype 1b expressing NS3 D168T mutant to EC50 for Hepatitis C virus subtype 1b expressing WT NS3 infected in HuH7 cells after 48 hrs by luciferase reporter assay). Settings: not given.
Format: functional, Hepacivirus hominis, genotype 1b, Huh-7
Outline: as §2

Q: How did the “Ratio EC50” value turn out when `COc1ccc2c(O[C@@H]3C[C@H]4C(=O)N[C@]5(C(=O)NS(=O)(=O)C6CC6)C[C@H]5/C=C\CCCCN(C)C(=O)[C@@H]4C3)cc(-c3nc(C(C)C)cs3)nc2c1C` [SIMEPREVIR] was run?
A: The value was 308.

These compounds were tested on Hepatitis C virus (assay: Antiviral activity against Hepatitis C virus subtype 1b expressing NS3 Q80R mutant infected in HuH7 cells after 48 hrs by luciferase reporter assay). Settings: genotype 1b, Huh-7, 48 h.
Format: functional, organism-based, Hepacivirus hominis
Outline: as §1

Q: Which EC50 does the source give for `COc1ccc2c(O[C@@H]3C[C@H]4C(=O)N[C@]5(C(=O)NS(=O)(=O)C6CC6)C[C@H]5/C=C\CCCCN(C)C(=O)[C@@H]4C3)cc(-c3nc(C(C)C)cs3)nc2c1C` [SIMEPREVIR] here?
A: The EC50 was 49 nM.

— ChEMBL document CHEMBL1671684, “In vitro resistance profile of the hepatitis C virus NS3/4A protease inhibitor TMC435” (Antimicrob Agents Chemother, 2010)
